One experiment relates to cells from PDX283. The experiment in a line: viability of cells isolated from PDX283 tumor, in vitro. It is filed as cell-based, human. The note with it: concentrations up to 16 μM.
Experiment [1] deals with CCA patient-derived xenografts. The note with it: cited from earlier work.
The next experiment has as its system HuCCT-1 reporter cells. The experiment in a line: luminescent reporter of TEAD-dependent transcription. It is filed as cell-based.
Experiment [2] relates to PDX283 tumors. The experiment in a line: PDX283 xenograft tumor growth. It is filed as in vivo, NOD/SCID mice. The note with it: 1 mg/kg/mouse intraperitoneal 3 times per week for 3 weeks. An outline of the steps:
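Female NOD/SCID mice aged 6–8 weeks carried flank implants of the human CCA tumor. Dosing began once tumors were palpable (>25 mm³). Tumor growth was followed.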

In experiment [3] the test system is PDX283 tumors. The experiment in a line: pharmacodynamics in PDX283 tumors. The note with it: CA3-treated mice, qRT-PCR. It counts as in vivo, NOD/SCID mice. On the technique in general: Real-time PCR tracks product formation cycle by cycle.

For the molecule `CCN1C(=O)N(c2c(F)c(OC)cc(OC)c2F)Cc2cnc3[nH]c(CN4CCOCC4)cc3c21` [pemigatinib], the “sensitivity of PDX283 cells” value in the experiment with cells from PDX283 is “resistance”.
In the case of `Cc1nc(Nc2ncc(C(=O)Nc3c(C)cccc3Cl)s2)cc(N2CCN(CCO)CC2)n1` [dasatinib], the “in vivo growth of CCA patient-derived xenografts” value in experiment [1] was “inhibited”.
Consider Verteporfin, for which, in the experiment on HuCCT-1 reporter cells, the “global TEAD-dependent transcription” value is on record as “decreased”.
On to `O=S(=O)(c1ccc2c(c1)C(=NO)c1cc(S(=O)(=O)N3CCCCC3)ccc1-2)N1CCCCC1` [CA3], for which the “growth of PDX283 tumors” value with PDX283 tumors [2] is on record as “significantly decreased”. Also, the “YAP target gene expression in tumors” value in the experiment on PDX283 tumors [3] was “Inhibition”.
